The values below come from ChEMBL document CHEMBL4138113, “Novel propanamides as fatty acid amide hydrolase inhibitors” (Eur J Med Chem, 2017).

The source made the active and inactive calls.

In assay [1] the target is T1, Fatty-acid amide hydrolase 1 (Rattus norvegicus, UniProt P97612).
T1 sequence (P97612 whole entry): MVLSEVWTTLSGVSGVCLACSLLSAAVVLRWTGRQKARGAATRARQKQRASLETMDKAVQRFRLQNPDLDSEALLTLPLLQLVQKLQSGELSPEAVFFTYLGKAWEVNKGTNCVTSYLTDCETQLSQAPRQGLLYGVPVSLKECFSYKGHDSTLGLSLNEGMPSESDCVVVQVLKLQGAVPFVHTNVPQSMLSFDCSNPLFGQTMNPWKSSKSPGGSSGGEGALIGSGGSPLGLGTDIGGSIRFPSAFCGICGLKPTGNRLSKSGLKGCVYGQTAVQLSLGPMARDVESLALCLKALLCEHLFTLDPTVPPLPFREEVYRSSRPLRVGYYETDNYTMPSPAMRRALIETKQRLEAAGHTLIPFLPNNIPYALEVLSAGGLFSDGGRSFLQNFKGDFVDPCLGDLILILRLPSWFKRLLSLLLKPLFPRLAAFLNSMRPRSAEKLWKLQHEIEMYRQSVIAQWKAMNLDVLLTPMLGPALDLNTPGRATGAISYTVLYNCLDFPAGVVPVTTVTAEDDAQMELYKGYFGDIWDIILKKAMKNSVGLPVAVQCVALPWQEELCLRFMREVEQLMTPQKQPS
In words: Noncompetitive inhibition of rat brain FAAH using [3H]AEA as substrate after 10 mins by Dixon plot analysis. Summed up: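 Kinetic study in rat brain homogenate (1 µg protein per assay). [3H]AEA hydrolysis ran for 10 min at 37 °C in Tris-EDTA buffer, pH 7.4, with the AEA:fatty acid-free BSA ratio held at 1:~4.5 across substrate levels. Radioactivity was measured by charcoal separation and scintillation counting. Data were fitted to competitive, mixed-type and non-competitive models, and the best model was chosen by Akaike's criterion.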

Assay [2] concerns the target T2, Prostaglandin G/H synthase 1 (Ovis aries) (UniProt P05979).
T2 sequence (whole entry): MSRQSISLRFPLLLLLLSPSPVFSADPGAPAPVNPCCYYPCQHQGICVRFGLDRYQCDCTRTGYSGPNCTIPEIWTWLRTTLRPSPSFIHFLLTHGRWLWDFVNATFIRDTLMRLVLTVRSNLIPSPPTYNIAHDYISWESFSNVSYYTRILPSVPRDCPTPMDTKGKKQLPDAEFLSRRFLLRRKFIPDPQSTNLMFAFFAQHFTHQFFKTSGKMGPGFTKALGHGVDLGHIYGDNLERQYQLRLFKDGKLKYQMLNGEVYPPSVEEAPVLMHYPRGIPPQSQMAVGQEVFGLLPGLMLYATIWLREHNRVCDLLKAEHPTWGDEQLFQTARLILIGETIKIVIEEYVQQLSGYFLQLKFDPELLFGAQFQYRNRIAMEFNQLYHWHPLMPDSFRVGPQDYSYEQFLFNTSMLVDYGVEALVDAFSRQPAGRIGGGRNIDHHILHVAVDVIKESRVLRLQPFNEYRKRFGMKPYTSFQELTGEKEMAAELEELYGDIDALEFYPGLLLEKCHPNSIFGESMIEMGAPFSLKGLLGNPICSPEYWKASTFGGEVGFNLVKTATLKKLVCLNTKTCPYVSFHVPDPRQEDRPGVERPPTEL
In words: Inhibition of recombinant ovine COX1 at 100 uM using arachidonic acid as substrate after 5 mins. The method in brief:
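Oxygen-electrode assay at room temperature in 0.1 M Tris-HCl, pH 7.4, with 1 µM haematin, 2 mM phenol, 5 mM EDTA and 10 µM (final) arachidonic acid or 2-AG. Compound in EtOH was added and a 5 min baseline recorded. The reaction was started with ovine COX-1 or human recombinant COX-2 (200 U), and oxygen consumption was read in 10 s blocks. Means ± SEM, n = 3-4.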

For assay [3], the target named is T3, Fatty-acid amide hydrolase 1 (Homo sapiens, UniProt O00519).
T3 sequence (O00519 whole entry): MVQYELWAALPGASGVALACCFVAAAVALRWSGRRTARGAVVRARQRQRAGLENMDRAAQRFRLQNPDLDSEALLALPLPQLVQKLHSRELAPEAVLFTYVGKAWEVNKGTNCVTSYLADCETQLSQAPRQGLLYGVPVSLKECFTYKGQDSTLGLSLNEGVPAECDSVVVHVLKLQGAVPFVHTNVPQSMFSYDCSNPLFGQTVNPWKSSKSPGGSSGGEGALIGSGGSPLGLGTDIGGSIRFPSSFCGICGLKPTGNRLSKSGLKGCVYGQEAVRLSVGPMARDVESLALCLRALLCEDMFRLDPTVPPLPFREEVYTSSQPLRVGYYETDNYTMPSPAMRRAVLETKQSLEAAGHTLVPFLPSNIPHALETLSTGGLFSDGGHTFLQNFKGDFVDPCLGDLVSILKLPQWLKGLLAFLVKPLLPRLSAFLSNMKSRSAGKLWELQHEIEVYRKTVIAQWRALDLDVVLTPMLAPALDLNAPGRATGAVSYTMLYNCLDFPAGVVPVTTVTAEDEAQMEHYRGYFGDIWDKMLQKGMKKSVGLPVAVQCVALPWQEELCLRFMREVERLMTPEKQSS
In words: Inhibition of FAAH (unknown origin) expressed in human HeLa cells transfected with empty vector using [3H]AEA as substrate after 2 hrs by liquid scintillation counting analysis. It is filed as cell-based.

In assay [4] the target is Fatty-acid amide hydrolase 1 (Homo sapiens, UniProt O00519, T488A). The assay is described as follows: Inhibition of FAAH T488A mutant (unknown origin) expressed in human HeLa cells using [3H]AEA as substrate after 2 hrs by liquid scintillation counting analysis. It is filed as cell-based.
Sequence of Fatty-acid amide hydrolase 1 (Homo sapiens, UniProt O00519, T488A) (O00519 whole entry T488A): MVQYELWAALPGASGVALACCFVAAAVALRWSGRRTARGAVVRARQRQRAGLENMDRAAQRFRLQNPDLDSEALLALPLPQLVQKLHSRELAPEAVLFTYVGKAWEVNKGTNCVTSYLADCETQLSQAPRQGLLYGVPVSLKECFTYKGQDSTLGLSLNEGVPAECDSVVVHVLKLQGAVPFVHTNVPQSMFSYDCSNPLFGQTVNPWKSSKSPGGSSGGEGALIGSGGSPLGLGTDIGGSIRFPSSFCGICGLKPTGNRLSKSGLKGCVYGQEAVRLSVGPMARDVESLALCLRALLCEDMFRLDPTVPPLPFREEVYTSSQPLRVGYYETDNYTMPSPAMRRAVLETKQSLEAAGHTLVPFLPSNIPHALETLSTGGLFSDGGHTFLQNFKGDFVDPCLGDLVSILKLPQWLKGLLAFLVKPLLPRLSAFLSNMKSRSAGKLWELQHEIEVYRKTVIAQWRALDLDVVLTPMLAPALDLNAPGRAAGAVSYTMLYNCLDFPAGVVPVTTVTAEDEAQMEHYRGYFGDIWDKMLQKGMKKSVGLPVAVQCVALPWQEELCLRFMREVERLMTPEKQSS

As usually defined, the Ki is the dissociation constant of the complex between target and ligand, obtained from inhibition or displacement. Low readings indicate tighter binding, high ones weaker binding. Take `CC(C(=O)Nc1ncccc1Cl)c1ccc(Nc2ccnc(C(F)(F)F)c2)cc1` (centres undefined): the Ki in assay [1] stood at 0.11 µM. Moreover, the inhibition result in assay [2] is “Active”.
What is called IC50 is the concentration needed to halve the response being measured. Lower therefore signals greater potency in that assay. For `Cc1cccnc1NC(=O)C(C)c1ccc(Nc2ccnc(C(F)(F)F)c2)cc1` (centres undefined), the IC50 in assay [3] was 2.5 µM; in assay [4] it was 1.9 to 9.4 µM.
